Experimental data taken from ChEMBL document CHEMBL1154588, “Evaluation of triazolamers as active site inhibitors of HIV-1 protease” (Bioorg Med Chem Lett, 2009).

Each compound was assayed against Protease (Human immunodeficiency virus 1, UniProt Q9YQ12) (assay: Inhibition of HIV1 protease by FRET-based assay).
Chain of Protease (Q9YQ12 whole entry): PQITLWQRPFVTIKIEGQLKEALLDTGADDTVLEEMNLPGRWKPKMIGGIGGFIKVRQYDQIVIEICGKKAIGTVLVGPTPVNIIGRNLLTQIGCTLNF
Summary of the method: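 HIV-1 protease activity was read out by a FRET-based protease assay, following a previously described method. Triazolamer solutions were made up in 10% DMSO in aqueous buffer for the assay.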
Compound `CC(C)[C@H](N)c1cn([C@@H](Cc2ccccc2)c2cn([C@@H](Cc3ccccc3)c3cn([C@H](C)c4ccccc4)nn3)nn2)nn1` has an IC50 of 129 µM. `CC(C)[C@H](N)c1cn([C@H](c2cn([C@@H](Cc3ccccc3)c3cn([C@H](c4cn([C@H](C)c5ccccc5)nn4)C(C)C)nn3)nn2)C(C)C)nn1` gave an IC50 of 131 µM. In the case of `CNC(=O)[C@H](C(C)C)n1cc([C@H](Cc2ccccc2)n2cc([C@H](Cc3ccccc3)n3cc([C@H](C)N)nn3)nn2)nn1`, the IC50 is reported as greater than 500 µM and the Ki is reported as 500 µM. `C[C@H](c1ccccc1)n1cc([C@H](Cc2ccccc2)n2cc([C@H](Cc3ccccc3)n3cc([C@@H](N)Cc4ccccc4)nn3)nn2)nn1` was tested, and the IC50 was 78 µM. With `NCCNC(=O)[C@H](Cc1ccccc1)n1cc([C@H](Cc2ccccc2)n2cc([C@H](Cc3ccccc3)n3cc([C@H](Cc4ccccc4)n4cc([C@@H](N)Cc5ccccc5)nn4)nn3)nn2)nn1` the IC50 was 25 µM and the Ki was 25 µM. With `CNC(=O)[C@H](Cc1ccccc1)n1cc([C@H](Cc2ccccc2)n2cc([C@H](Cc3ccccc3)n3cc([C@H](Cc4ccccc4)n4cc([C@@H](N)Cc5ccccc5)nn4)nn3)nn2)nn1` the IC50 was 72 µM. `CC(C)[C@@H](c1cn([C@@H](Cc2ccccc2)c2cn([C@@H](Cc3ccccc3)c3cn([C@H](c4cn([C@H](C)c5ccccc5)nn4)C(C)C)nn3)nn2)nn1)n1cc(CCc2ccccc2)nn1` was tested, and the IC50 was 101 µM. With `CC(C)[C@H](N)c1cn([C@@H](Cc2ccccc2)c2cn([C@@H](Cc3ccccc3)c3cn([C@H](c4cn([C@H](C)c5ccccc5)nn4)C(C)C)nn3)nn2)nn1` the IC50 was 60 µM. Compound `CNC(=O)[C@H](C(C)C)n1cc([C@H](Cc2ccccc2)n2cc([C@H](Cc3ccccc3)n3cc([C@@H](N)C(C)C)nn3)nn2)nn1` has an IC50 greater than 500 µM and a Ki of 500 µM. `C[C@H](c1ccccc1)n1cc([C@H](Cc2ccccc2)n2cc([C@H](Cc3ccccc3)n3cc([C@H](Cc4ccccc4)n4cc([C@@H](N)Cc5ccccc5)nn4)nn3)nn2)nn1` showed an IC50 of 29 µM and a Ki of 25 µM.
